# Tested on: Mycobacterium tuberculosis
# Assay: In vitro activity against Mycobacterium tuberculosis (ATCC 27294)
# Format: functional
# Conditions: not given
# Summary of the method: (§1)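 Broth macrodilution MIC. Cultures were grown in modified Middlebrook 7H10 broth (agar and malachite green omitted) with 10% OADC and 0.05% Tween 80, shaken at 37 °C for 3 days, then diluted in 7H10 broth to 1 Klett unit/mL. Test agents were dissolved in water or DMSO and filter-sterilised, then serially diluted 2-fold in 7H10 broth at pH 5.8. Tubes were shaken at 37 °C for 7–10 days, with a drug-free control. MIC was the lowest concentration with no visible turbidity, expressed in mmol/L.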
row,Compound,Log 1/MMIC
1,CCCCCCC(C)(CCCCC)OC(=O)c1cnc(Cl)cn1 (stereo not drawn),2.232
2,CCCCCCCCCC(C)(C)OC(=O)c1cnc(Cl)cn1,1.611
3,CCCCCCC(C)(CCCCCC)OC(=O)c1cnc(Cl)cn1,3.152
4,CC(C)COC(=O)c1cnc(Cl)cn1,2.031
5,CCCCCCCCCCCOC(=O)c1cnc(Cl)cn1,3.097
6,CCCCCCCC(C)(CCCC)OC(=O)c1cnc(Cl)cn1 (stereo not drawn),1.63
7,CCCCCCOC(=O)c1cnc(Cl)cn1,3.288
8,CCCCCC(CC)OC(=O)c1cnc(Cl)cn1 (stereo not drawn),2.734
9,CCCOC(=O)c1cnc(Cl)cn1,3.524
10,CCCCCCCCC(C)OC(=O)c1cnc(Cl)cn1 (stereo not drawn),3.697
11,CCCCCCCCC(CC)OC(=O)c1cnc(Cl)cn1 (stereo not drawn),3.097
12,CCCCCOC(=O)c1cnc(Cl)cn1,3.581
13,CCCCCC(C)OC(=O)c1cnc(Cl)cn1 (stereo not drawn),3.631
14,CCCCOC(=O)c1cnc(Cl)cn1,2.934
15,CCCCCCCCC(C)(C)OC(=O)c1cnc(Cl)cn1,1.592
16,CCCCCCCCCCOC(=O)c1cnc(F)cn1,2.15
17,CCCCCCCCCCCC(C)OC(=O)c1cnc(Cl)cn1 (stereo not drawn),2.232

# Tested on: Mycobacterium avium
# Assay: In vitro activity against Mycobacterium avium (ATCC 49601).
# Format: functional
# Conditions: not given
# Summary of the method: as §1
row,Compound,Log 1/MMIC
1,CCCCCCC(C)(CCCCC)OC(=O)c1cnc(Cl)cn1 (stereo not drawn),0.726
2,CCCCCCCCCC(C)(C)OC(=O)c1cnc(Cl)cn1,0.106
3,CCCCCCC(C)(CCCCCC)OC(=O)c1cnc(Cl)cn1,1.346
4,CC(C)COC(=O)c1cnc(Cl)cn1,0.526
5,CCCCCCCCCCCOC(=O)c1cnc(Cl)cn1,1.592
6,CCCCCCCC(C)(CCCC)OC(=O)c1cnc(Cl)cn1 (stereo not drawn),0.124
7,CCCCCCOC(=O)c1cnc(Cl)cn1,1.181
8,CCCCCC(CC)OC(=O)c1cnc(Cl)cn1 (stereo not drawn),0.927
9,CCCOC(=O)c1cnc(Cl)cn1,1.098
10,CCCCCCCCC(C)OC(=O)c1cnc(Cl)cn1 (stereo not drawn),0.97
11,CCCCCCCCC(CC)OC(=O)c1cnc(Cl)cn1 (stereo not drawn),0.087
12,CCCCCOC(=O)c1cnc(Cl)cn1,0.854
13,CCCCCC(C)OC(=O)c1cnc(Cl)cn1 (stereo not drawn),0.904
14,CCCCOC(=O)c1cnc(Cl)cn1,0.225
15,CCCCCCCCC(C)(C)OC(=O)c1cnc(Cl)cn1,0.388
16,CCCCCCCCCCOC(=O)c1cnc(F)cn1,0.946
17,CCCCCCCCCCCC(C)OC(=O)c1cnc(Cl)cn1 (stereo not drawn),1.027

# Tested on: not listed separately
# Assay: Partition coefficient (logP)
# Format: physicochemical
# Conditions: octanol/water
row,Compound,logP
1,CCCCCCC(C)(CCCCC)OC(=O)c1cnc(Cl)cn1 (stereo not drawn),6.45
2,CCCCCCCCCC(C)(C)OC(=O)c1cnc(Cl)cn1,6.01
3,CCCCCCC(C)(CCCCCC)OC(=O)c1cnc(Cl)cn1,7.08
4,CC(C)COC(=O)c1cnc(Cl)cn1,1.97
5,CCCCCCCCCCCOC(=O)c1cnc(Cl)cn1,5.98
6,CCCCCCCC(C)(CCCC)OC(=O)c1cnc(Cl)cn1 (stereo not drawn),6.44
7,CCCCCCOC(=O)c1cnc(Cl)cn1,3.36
8,CCCCCC(CC)OC(=O)c1cnc(Cl)cn1 (stereo not drawn),4.24
9,CCCOC(=O)c1cnc(Cl)cn1,1.67
10,CCCCCCCCC(C)OC(=O)c1cnc(Cl)cn1 (stereo not drawn),4.75
11,CCCCCCCCC(CC)OC(=O)c1cnc(Cl)cn1 (stereo not drawn),5.99
12,CCCCCOC(=O)c1cnc(Cl)cn1,2.73
13,CCCCCC(C)OC(=O)c1cnc(Cl)cn1 (stereo not drawn),3
14,CCCCOC(=O)c1cnc(Cl)cn1,2.21
15,CCCCCCCCC(C)(C)OC(=O)c1cnc(Cl)cn1,5.51
16,CCCCCCCCCCOC(=O)c1cnc(F)cn1,5.08
17,CCCCCCCCCCCC(C)OC(=O)c1cnc(Cl)cn1 (stereo not drawn),6.25

# Tested on: not listed separately
# Assay: T1/2 in equine serum
# Format: ADME, organism-based, Equus caballus
# Conditions: horse
# Summary of the method: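 Ester from a 1 mg/mL stock was mixed with 5% aqueous equine serum in 0.01 M KH2PO4, pH 7.2. Remaining ester was measured by isocratic reverse-phase HPLC (80% acetonitrile/20% 0.1 M sodium acetate, pH 5.0), with UV detection at 265 nm against a standard curve. Half-life is the time to 50% conversion to the acid.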
row,Compound,half-life [min]
1,CCCCCCC(C)(CCCCC)OC(=O)c1cnc(Cl)cn1 (stereo not drawn),1410
2,CCCCCCCCCC(C)(C)OC(=O)c1cnc(Cl)cn1,902
3,CCCCCCC(C)(CCCCCC)OC(=O)c1cnc(Cl)cn1,1080
4,CC(C)COC(=O)c1cnc(Cl)cn1,11.8
5,CCCCCCCCCCCOC(=O)c1cnc(Cl)cn1,6
6,CCCCCCCC(C)(CCCC)OC(=O)c1cnc(Cl)cn1 (stereo not drawn),600
7,CCCCCCOC(=O)c1cnc(Cl)cn1,2.2
8,CCCCCC(CC)OC(=O)c1cnc(Cl)cn1 (stereo not drawn),7
9,CCCOC(=O)c1cnc(Cl)cn1,18.7
10,CCCCCCCCC(C)OC(=O)c1cnc(Cl)cn1 (stereo not drawn),23.7
11,CCCCCCCCC(CC)OC(=O)c1cnc(Cl)cn1 (stereo not drawn),9
12,CCCCCOC(=O)c1cnc(Cl)cn1,3.2
13,CCCCCC(C)OC(=O)c1cnc(Cl)cn1 (stereo not drawn),16.2
14,CCCCOC(=O)c1cnc(Cl)cn1,5.5
15,CCCCCCCCC(C)(C)OC(=O)c1cnc(Cl)cn1,957
16,CCCCCCCCCCOC(=O)c1cnc(F)cn1,4
17,CCCCCCCCCCCC(C)OC(=O)c1cnc(Cl)cn1 (stereo not drawn),50

# Tested on: Mycobacterium tuberculosis
# Assay: In vitro activity against Mycobacterium tuberculosis (ATCC 35828)
# Format: functional
# Conditions: not given
# Summary of the method: as §1
row,Compound,Log 1/MMIC
1,CCCCCCC(C)(CCCCC)OC(=O)c1cnc(Cl)cn1 (stereo not drawn),1.329
2,CCCCCCCCCC(C)(C)OC(=O)c1cnc(Cl)cn1,1.31
3,CCCCCCC(C)(CCCCCC)OC(=O)c1cnc(Cl)cn1,2.851
4,CC(C)COC(=O)c1cnc(Cl)cn1,2.031
5,CCCCCCCCCCCOC(=O)c1cnc(Cl)cn1,2.796
6,CCCCCCOC(=O)c1cnc(Cl)cn1,2.686
7,CCCCCC(CC)OC(=O)c1cnc(Cl)cn1 (stereo not drawn),3.035
8,CCCCCCCCC(C)OC(=O)c1cnc(Cl)cn1 (stereo not drawn),3.998
9,CCCCCCCCC(CC)OC(=O)c1cnc(Cl)cn1 (stereo not drawn),2.495
10,CCCCCOC(=O)c1cnc(Cl)cn1,3.262
11,CCCCCC(C)OC(=O)c1cnc(Cl)cn1 (stereo not drawn),3.631
12,CCCCOC(=O)c1cnc(Cl)cn1,2.633
13,CCCCCCCCC(C)(C)OC(=O)c1cnc(Cl)cn1,1.592
14,CCCCCCCCCCOC(=O)c1cnc(F)cn1,1.849
15,CCCCCCCCCCCC(C)OC(=O)c1cnc(Cl)cn1 (stereo not drawn),2.834

# Tested on: Mycobacterium tuberculosis
# Assay: In vitro activity against Mycobacterium tuberculosis (ATCC 35801)
# Format: functional
# Conditions: not given
# Summary of the method: as §1
row,Compound,Log 1/MMIC
1,CCCCCCCCCC(C)(C)OC(=O)c1cnc(Cl)cn1,2.514
2,CCCCCCC(C)(CCCCCC)OC(=O)c1cnc(Cl)cn1,2.851
3,CC(C)COC(=O)c1cnc(Cl)cn1,2.934
4,CCCCCCCCCCCOC(=O)c1cnc(Cl)cn1,2.796
5,CCCCCCCC(C)(CCCC)OC(=O)c1cnc(Cl)cn1 (stereo not drawn),1.931
6,CCCCCCOC(=O)c1cnc(Cl)cn1,3.288
7,CCCCCC(CC)OC(=O)c1cnc(Cl)cn1 (stereo not drawn),3.035
8,CCCOC(=O)c1cnc(Cl)cn1,3.825
9,CCCCCCCCC(C)OC(=O)c1cnc(Cl)cn1 (stereo not drawn),2.776
10,CCCCCCCCC(CC)OC(=O)c1cnc(Cl)cn1 (stereo not drawn),2.495
11,CCCCCOC(=O)c1cnc(Cl)cn1,2.961
12,CCCCCC(C)OC(=O)c1cnc(Cl)cn1 (stereo not drawn),2.711
13,CCCCOC(=O)c1cnc(Cl)cn1,3.633
14,CCCCCCCCC(C)(C)OC(=O)c1cnc(Cl)cn1,2.796
15,CCCCCCCCCCOC(=O)c1cnc(F)cn1,1.849
16,CCCCCCCCCCCC(C)OC(=O)c1cnc(Cl)cn1 (stereo not drawn),2.834

# Tested on: Mycobacterium kansasii
# Assay: in vitro activity against Mycobacterium kansasii (SWK).
# Format: functional
# Conditions: not given
# Summary of the method: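 M. kansasii clinical isolate SWK was grown 3 days at 37 °C with shaking in modified Middlebrook 7H10 broth with 10% OADC and 0.05% Tween 80, then diluted. It was tested in serial 2-fold dilutions in 7H10 broth at pH 5.8, shaken at 37 °C for 7–10 days, with a drug-free control. MIC was the lowest concentration giving no visible turbidity, expressed in mmol/L.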
row,Compound,Log 1/MMIC
1,CCCCCCC(C)(CCCCC)OC(=O)c1cnc(Cl)cn1 (stereo not drawn),1.63
2,CCCCCCCCCC(C)(C)OC(=O)c1cnc(Cl)cn1,2.815
3,CCCCCCC(C)(CCCCCC)OC(=O)c1cnc(Cl)cn1,2.249
4,CC(C)COC(=O)c1cnc(Cl)cn1,2.33
5,CCCCCCCCCCCOC(=O)c1cnc(Cl)cn1,3.717
6,CCCCCCCC(C)(CCCC)OC(=O)c1cnc(Cl)cn1 (stereo not drawn),1.329
7,CCCCCCOC(=O)c1cnc(Cl)cn1,4.21
8,CCCCCC(CC)OC(=O)c1cnc(Cl)cn1 (stereo not drawn),3.955
9,CCCOC(=O)c1cnc(Cl)cn1,2.904
10,CCCCCCCCC(C)OC(=O)c1cnc(Cl)cn1 (stereo not drawn),3.378
11,CCCCCCCCC(CC)OC(=O)c1cnc(Cl)cn1 (stereo not drawn),3.398
12,CCCCCOC(=O)c1cnc(Cl)cn1,3.882
13,CCCCCC(C)OC(=O)c1cnc(Cl)cn1 (stereo not drawn),3.313
14,CCCCOC(=O)c1cnc(Cl)cn1,2.33
15,CCCCCCCCC(C)(C)OC(=O)c1cnc(Cl)cn1,2.194
16,CCCCCCCCCCOC(=O)c1cnc(F)cn1,2.451
17,CCCCCCCCCCCC(C)OC(=O)c1cnc(Cl)cn1 (stereo not drawn),3.754

# Tested on: Mycobacterium avium
# Assay: In vitro activity against Mycobacterium avium (MAC-101).
# Format: functional
# Conditions: not given
# Summary of the method: as §1
row,Compound,Log 1/MMIC
1,CCCCCCC(C)(CCCCC)OC(=O)c1cnc(Cl)cn1 (stereo not drawn),0.726
2,CCCCCCCCCC(C)(C)OC(=O)c1cnc(Cl)cn1,0.106
3,CCCCCCC(C)(CCCCCC)OC(=O)c1cnc(Cl)cn1,0.744
4,CC(C)COC(=O)c1cnc(Cl)cn1,0.526
5,CCCCCCCCCCCOC(=O)c1cnc(Cl)cn1,1.291
6,CCCCCCCC(C)(CCCC)OC(=O)c1cnc(Cl)cn1 (stereo not drawn),0.124
7,CCCCCCOC(=O)c1cnc(Cl)cn1,0.88
8,CCCCCC(CC)OC(=O)c1cnc(Cl)cn1 (stereo not drawn),0.626
9,CCCOC(=O)c1cnc(Cl)cn1,1.098
10,CCCCCCCCC(C)OC(=O)c1cnc(Cl)cn1 (stereo not drawn),0.97
11,CCCCCCCCC(CC)OC(=O)c1cnc(Cl)cn1 (stereo not drawn),0.087
12,CCCCCOC(=O)c1cnc(Cl)cn1,0.854
13,CCCCCC(C)OC(=O)c1cnc(Cl)cn1 (stereo not drawn),0.904
14,CCCCOC(=O)c1cnc(Cl)cn1,0.526
15,CCCCCCCCC(C)(C)OC(=O)c1cnc(Cl)cn1,0.388
16,CCCCCCCCCCOC(=O)c1cnc(F)cn1,0.946
17,CCCCCCCCCCCC(C)OC(=O)c1cnc(Cl)cn1 (stereo not drawn),0.124
